Laboratory results as given in ChEMBL document CHEMBL3352456, “Design, synthesis and biological activity of a novel Rutin analogue with improved lipid soluble properties” (Bioorg Med Chem, 2015).
Calls of active or inactive are those of the source. The calls are words filed in the database; no cut-off is given here.

Legend:
[1] = tested on: Trichophyton rubrum; test: Antifungal activity against Trichophyton rubrum (Castellani) Sabouraud IHME 4321 assessed as growth inhibition at 100 ug/ml measured on day 7 by sabouraud dextrose agar diffusion method relative to control; type: functional; conditions: (Castellani) Sabouraud IHME 4321, 168 h, read-out: GI
In short: (§1)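 Dermatophyte strains kept on Sabouraud dextrose agar slants. Mycelium disks (10 mm) from a stationary-phase culture grown at 26 ± 1 °C on cellophane over SDA to log phase, then moved onto SDA containing compound added from DMSO stock at 45 °C (final DMSO 0.1%; DMSO-only controls). Colony diameter measured daily for 7 days. % inhibition = (dex − dex')/dex × 100. Three replicates per concentration; mean of three independent experiments.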

[2] = tested on: Nannizzia gypsea; test: Antifungal activity against Nannizzia gypsea (Bodin) Guiart et Grigoraki CBS 286.63 assessed as growth inhibition at 100 ug/ml measured on day 7 by sabouraud dextrose agar diffusion method relative to control; type: functional; in short: as §1
[3] = tested on: K562; test: Induction of apoptosis in human K562 cells assessed as early apoptotic cells at 10 uM after 3 days by Annexin-V staining-based assay (reference value: 5.41%); type: functional
[4] = tested on: K562; test: Induction of apoptosis in human K562 cells assessed as apoptotic cells at 5 uM after 3 days by Annexin-V staining-based assay (reference value: 11.37%); type: functional
[5] = tested on: K562; test: Induction of apoptosis in human K562 cells assessed as early apoptotic cells at 5 uM after 3 days by Annexin-V staining-based assay (reference value: 5.41%); type: functional
[6] = Antioxidant activity assessed as inhibition of AAPH-induced peroxyl radical generation by oxygen radical absorbance capacity assay relative to trolox; type: physicochemical
In short: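 Run at 37 °C and pH 7.4 with fluorescein (85 nM) as the probe and AAPH as the peroxyl radical source. Compounds were dissolved fresh in PBS. Fluorescence read at ex 485/em 538 nm every 5 min for up to 30 min after AAPH addition. Net area under the decay curve (blank minus sample) was calibrated against Trolox at 10–50 μM and given as Trolox equivalents.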

[7] = tested on: Paraphyton cookei; test: Antifungal activity against Nannizzia cajetani Ajello CBS 495.70 assessed as growth inhibition at 20 ug/ml measured on day 7 by sabouraud dextrose agar diffusion method relative to control; type: functional; conditions: Ajello CBS 495.70, 168 h, read-out: GI; in short: as §1
[8] = tested on: K562; test: Induction of apoptosis in human K562 cells assessed as early apoptotic cells at 500 uM after 3 days by Annexin-V staining-based assay (reference value: 5.41%); type: functional
[9] = tested on: Paraphyton cookei; test: Antifungal activity against Nannizzia cajetani Ajello CBS 495.70 assessed as growth inhibition at 100 ug/ml measured on day 7 by sabouraud dextrose agar diffusion method relative to control; type: functional; conditions: Ajello CBS 495.70, 168 h, read-out: GI; in short: as §1
[10] = tested on: Trichophyton mentagrophytes; test: Antifungal activity against Trichophyton mentagrophytes (Robin) Blanchard CBS 160.66 assessed as growth inhibition at 100 ug/ml measured on day 7 by sabouraud dextrose agar diffusion method relative to control; type: functional; conditions: (Robin) Blanchard CBS 160.66, 168 h, read-out: GI; in short: as §1
[11] = tested on: K562; test: Induction of apoptosis in human K562 cells assessed as live cells at 10 uM after 3 days by Annexin-V staining-based assay (reference value: 87.33%); type: functional
[12] = tested on: K562; test: Induction of apoptosis in human K562 cells assessed as apoptotic cells at 500 uM after 3 days by Annexin-V staining-based assay (reference value: 11.37%); type: functional
[13] = tested on: K562; test: Induction of apoptosis in human K562 cells assessed as apoptotic cells at 10 uM after 3 days by Annexin-V staining-based assay (reference value: 11.37%); type: functional
[14] = tested on: K562; test: Induction of apoptosis in human K562 cells assessed as live cells at 1000 uM after 3 days by Annexin-V staining-based assay (reference value: 87.33%); type: functional
[15] = Antifungal activity against Microsporum canis Bodin CBS 4727 assessed as growth inhibition at 20 ug/ml measured on day 7 by sabouraud dextrose agar diffusion method relative to control; type: functional; in short: as §1
[16] = tested on: Trichophyton rubrum; test: Antifungal activity against Trichophyton rubrum (Castellani) Sabouraud IHME 4321 assessed as growth inhibition at 20 ug/ml measured on day 7 by sabouraud dextrose agar diffusion method relative to control; type: functional; conditions: (Castellani) Sabouraud IHME 4321, 168 h, read-out: GI; in short: as §1
[17] = tested on: Trichophyton violaceum; test: Antifungal activity against Trichophyton violaceum Malmsten CBS 459.61 assessed as growth inhibition at 100 ug/ml measured on day 7 by sabouraud dextrose agar diffusion method relative to control; type: functional; conditions: Malmsten CBS 459.61, 168 h, read-out: GI; in short: as §1
[18] = tested on: K562; test: Induction of apoptosis in human K562 cells assessed as dead cells at 1000 uM after 3 days by Annexin-V staining-based assay (reference value: 1.29%); type: functional
[19] = Antioxidant activity assessed as superoxide anion radical scavenging by photochemiluminescence method relative to trolox; type: physicochemical
In short: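 Superoxide was generated photochemically from luminol under UV light (351 nm). Lag time (water-soluble, ACW) or integrated light emission over 180 s (lipid-soluble, ACL) was compared with a Trolox standard curve. Samples were centrifuged 5 min at 16000 g and diluted 1:40 in water (ACW) or methanol (ACL). Triplicate determinations.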

[20] = tested on: K562; test: Induction of apoptosis in human K562 cells assessed as apoptotic cells at 1000 uM after 3 days by Annexin-V staining-based assay (reference value: 11.37%); type: functional
[21] = tested on: K562; test: Induction of apoptosis in human K562 cells assessed as dead cells at 5 uM after 3 days by Annexin-V staining-based assay (reference value: 1.29%); type: functional
[22] = tested on: Epidermophyton floccosum; test: Antifungal activity against Epidermophyton floccosum (Hartz) Langeron and Milochevitch CBS 358.93 assessed as growth inhibition at 20 ug/ml measured on day 7 by sabouraud dextrose agar diffusion method relative to control; type: functional; conditions: (Hartz) Langeron and Milochevitch CBS 358.93, 168 h, read-out: GI; in short: as §1
[23] = tested on: K562; test: Induction of apoptosis in human K562 cells assessed as live cells at 5 uM after 3 days by Annexin-V staining-based assay (reference value: 87.33%); type: functional
[24] = tested on: Epidermophyton floccosum; test: Antifungal activity against Epidermophyton floccosum (Hartz) Langeron and Milochevitch CBS 358.93 assessed as growth inhibition at 100 ug/ml measured on day 7 by sabouraud dextrose agar diffusion method relative to control; type: functional; conditions: (Hartz) Langeron and Milochevitch CBS 358.93, 168 h, read-out: GI; in short: as §1
[25] = tested on: Trichophyton tonsurans; test: Antifungal activity against Trichophyton tonsurans Malmsten CBS 483.76 assessed as growth inhibition at 20 ug/ml measured on day 7 by sabouraud dextrose agar diffusion method relative to control; type: functional; conditions: Malmsten CBS 483.76, 168 h, read-out: GI; in short: as §1
[26] = Antifungal activity against Microsporum canis Bodin CBS 4727 assessed as growth inhibition at 100 ug/ml measured on day 7 by sabouraud dextrose agar diffusion method relative to control; type: functional; in short: as §1
[27] = tested on: K562; test: Induction of apoptosis in human K562 cells assessed as late apoptotic cells at 10 uM after 3 days by Annexin-V staining-based assay (reference value: 5.96%); type: functional
[28] = tested on: K562; test: Induction of apoptosis in human K562 cells assessed as late apoptotic cells at 5 uM after 3 days by Annexin-V staining-based assay (reference value: 5.96%); type: functional
[29] = tested on: Trichophyton violaceum; test: Antifungal activity against Trichophyton violaceum Malmsten CBS 459.61 assessed as growth inhibition at 20 ug/ml measured on day 7 by sabouraud dextrose agar diffusion method relative to control; type: functional; conditions: Malmsten CBS 459.61, 168 h, read-out: GI; in short: as §1

## C[C@@H]1O[C@@H](OC[C@H]2O[C@@H](Oc3c(-c4ccc(O)c(O)c4)oc4cc(O)cc(O)c4c3=O)[C@H](O)[C@@H](O)[C@@H]2O)[C@H](O)[C@H](O)[C@H]1O [RUTIN]
[1]
  inhibition of growth at 100 µg/mL: 9.9%
[2]
  growth inhibition (GI): inactive
[3]
  Activity: inactive
[4]
  Activity: inactive
[5]
  Activity: inactive
[6]
  Activity: 10708.06 µmol/g
[7]
  inhibition of growth at 20 µg/mL: 3.3%
[8]
  Activity: 9.15%
[9]
  inhibition of growth at 100 µg/mL: 12.3%
[10]
  inhibition of growth at 100 µg/mL: 3.3%
[11]
  Activity: inactive
[12]
  Activity: 13.2%
[13]
  Activity: inactive
[14]
  Activity: 84.85%
[15]
  growth inhibition (GI): inactive
[16]
  inhibition of growth at 20 µg/mL: 6.1%
[17]
  inhibition of growth at 100 µg/mL: 4.2%
[18]
  Activity: 0.4%
[19]
  Activity: 1883.08 µmol/g
[20]
  Activity: 14.75%
[21]
  Activity: inactive
[22]
  inhibition of growth at 20 µg/mL: 1.9%
[23]
  Activity: inactive
[24]
  inhibition of growth at 100 µg/mL: 2.2%
[25]
  inhibition of growth at 20 µg/mL: 0%
[26]
  growth inhibition (GI): inactive
[27]
  Activity: inactive
[28]
  Activity: inactive
[29]
  inhibition of growth at 20 µg/mL: 2.1%
